# From ChEMBL document CHEMBL2057168, “(1aR,5aR)1a,3,5,5a-Tetrahydro-1H-2,3-diaza-cyclopropa[a]pentalene-4-carboxylic acid (MK-1903): a potent GPR109a agonist that lowers free fatty acids in humans” (J Med Chem, 2012)
# Activity calls are given as the source filed them. The rule behind the calls is not given here.
# Tests used:
# Cytochrome P450 2D6 = Cytochrome P450 2D6 (Homo sapiens, UniProt P10635); assay: Activity at CYP2D6; assay type: ADME
# Rattus norvegicus = assay: Antidyslipedic activity in fasted Sprague-Dawley rat assessed as decrease in free fatty acid level at 0.001 mg/kg, po by NEFA C-free fatty acid assay; assay type: functional, organism-based; design: dose 0.001 mg/kg
# How it was run: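 Male Sprague-Dawley rats fasted, compound by oral gavage, serial plasma sampling after dosing for free fatty acids over a time course; vehicle-dosed control group.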
# [1] = Blood clearance in mouse; assay type: ADME, organism-based; settings: whole blood
# How it was run: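 Pharmacokinetics across species; for mice, clearance determined in blood rather than plasma following dosing.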
# [2] = Terminal half life in mouse; assay type: ADME, organism-based; settings: in vivo, read-out: beta t1/2 (converted)
# Mus musculus = assay: Dose normalized AUC in po dosed mouse; assay type: ADME, organism-based; settings: in vivo
# [3] = Oral bioavailability in mouse; assay type: ADME, organism-based; settings: in vivo
# [4] = Oral bioavailability in dog; assay type: ADME, organism-based, Canis lupus familiaris; settings: in vivo
# [5] = Terminal half life in rhesus monkey; assay type: ADME, organism-based, Macaca mulatta; settings: in vivo, read-out: beta t1/2 (converted)
# Rhesus monkey = assay: Dose normalized Cmax in po dosed rhesus monkey; assay type: ADME, organism-based, Macaca mulatta; settings: in vivo
# Homo sapiens [6] = assay: Antidyslipedic activity in human assessed as decrease in free fatty acid level at 50 to 200 mg, po administered as a single dose measured after 8 hrs relative to placebo control; assay type: functional, organism-based
# Homo sapiens [7] = assay: Activation of GPR109a receptor in human assessed as PGD2 metabolite level in urine at 10 to >10 mg, po; assay type: functional, organism-based
# [8] = AUC (0 to 12 hrs) in human at 150 mg, po BID administered on day 1 followed by 2-day wash out period after which dosing continued up to day 11 measured on day 11; assay type: ADME, organism-based; design: dose 150 mg, time < 12 hr, route oral; settings: plasma
# How it was run: (§1)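 Double-blind, placebo-controlled, randomized dose-escalation study in healthy male volunteers, six cohorts of eight (six active, two placebo). Oral dose on day 1, two-day washout, then dosing days 4–11; the 200 mg qd cohort was titrated over days 1–4. Venous blood taken predose and at 0.5–12 h on days 1, 4 and 11; plasma drug measured. τ 12 h (bid), 24 h (qd), 8 h (tid), 6 h (qid).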
# [9] = AUC (0 to 8 hrs) in human at 150 mg, po TID administered on day 1 followed by 2-days wash out period after which dosing continued up to day 11 measured on day 1; assay type: ADME, organism-based; design: time < 8 hr, dose 150 mg, route oral; settings: plasma
# How it was run: (§2)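 Healthy male volunteers, double-blind placebo-controlled randomized dose escalation; cohorts of eight (six active, two placebo). Oral dose on day 1, two-day washout, then dosing days 4–11. Venous blood predose and 0.5, 1, 1.5, 2, 4, 6, 8, 10, 12 h postdose on days 1, 4 and 11 for plasma drug; dosing interval (τ) 12 h for BID, 8 h for TID; Ctrough taken at end of interval.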
# [10] = Tmax in human at 150 mg, po TID administered on day 1 followed by 2-days wash out period after which dosing continued up to day 11 measured on day 11; assay type: ADME, organism-based; settings: in vivo
# How it was run: (§3)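 Double-blind, placebo-controlled, randomized multiple oral dose study in healthy male volunteers (cohorts of eight; six active, two placebo). Dose given on day 1, then a two-day washout, then dosing days 4–11; for the QD arm, subjects were titrated over days 1–4. Venous plasma sampled predose and 0.5, 1, 1.5, 2, 4, 6, 8, 10, 12 h postdose on days 1, 4 and 11. Tmax reported as median (min–max).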
# [11] = Tmax in human at 175 mg, po QID administered on day 1 followed by 2-days wash out period after which dosing continued up to day 11 measured on day 4; assay type: ADME, organism-based; settings: in vivo; how it was run: as §3
# [12] = Apparent half life in human at titreated po dose administered from day 1 to 4 followed by 200 mg, po QD administered up to day 11 measured on day 11; assay type: ADME, organism-based; settings: in vivo, read-out: t1/2(app) (converted); how it was run: as §1
# [13] = Drug excretion in human urine assessed as unchanged drug at 50 to 150 mg, po BID in administered on day 1 followed by 2-days wash out period after which dosing continued up to day 11; assay type: ADME, organism-based; settings: read-out: Ae
# Homo sapiens [14] = assay: Toxicity in human assessed as occurrence of flushing at 10 to >10 mg administered as single dose; assay type: organism-based; settings: in vivo
# How it was run: (§4)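 Healthy volunteers scored subject-reported flushing with a flushing symptoms questionnaire after single oral doses and during repeat divided daily dosing.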
# Homo sapiens [15] = assay: Toxicity in human assessed as occurrence of flushing at 10 to >10 mg administered for 1 to 2 days as divided dose; assay type: organism-based; settings: in vivo; how it was run: as §4
# [16] = Cmax in human at 50 mg, po BID administered on day 1 followed by 2-day wash out period after which dosing continued up to day 11 measured on day 4; assay type: ADME, organism-based; design: dose 50 mg, route oral; settings: in vivo
# How it was run: (§5)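 Healthy male volunteers took part in a double-blind, randomized, placebo-controlled dose-escalation study, with cohorts of 8 (6 on drug, 2 on placebo). Each subject got an oral dose on day 1, then a 2-day washout, then dosing on days 4–11. The 200 mg qd group was titrated over days 1–4. Venous plasma was sampled predose and 0.5–12 h postdose on days 1, 4 and 11, and predose on days 5–10 for troughs.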
# [17] = Cmax in human at 50 mg, po BID administered on day 1 followed by 2-day wash out period after which dosing continued up to day 11 measured on day 11; assay type: ADME, organism-based; design: dose 50 mg, route oral; settings: in vivo; how it was run: as §5
# [18] = Cmax in human at 100 mg, po BID administered on day 1 followed by 2-day wash out period after which dosing continued up to day 11 measured on day 1; assay type: ADME, organism-based; design: dose 100 mg, route oral; settings: in vivo; how it was run: as §1
# [19] = Cmax in human at 150 mg, po BID administered on day 1 followed by 2-day wash out period after which dosing continued up to day 11 measured on day 1; assay type: ADME, organism-based; design: dose 150 mg, route oral; settings: in vivo; how it was run: as §1
# [20] = Cmin in human at 50 mg, po BID administered on day 1 followed by 2-day wash out period after which dosing continued up to day 11 measured on day 4 at 12 hrs; assay type: ADME, organism-based; settings: in vivo, read-out: Cmin; how it was run: as §5
# [21] = Cmin in human at 100 mg, po BID administered on day 1 followed by 2-day wash out period after which dosing continued up to day 11 measured on day 11 at 12 hrs; assay type: ADME, organism-based; settings: in vivo, read-out: Cmin; how it was run: as §2
# [22] = Cmin in human at 150 mg, po TID administered on day 1 followed by 2-days wash out period after which dosing continued up to day 11 measured on day 1 at 8 hrs; assay type: ADME, organism-based; settings: in vivo, read-out: Cmin; how it was run: as §5
# [23] = Cmin in human at titreated dose from day 1 to 4 followed by 200 mg, po QD administered up to day 11 measured on day 4 at 12 hrs; assay type: ADME, organism-based; settings: in vivo, read-out: Cmin; how it was run: as §5
# [24] = Cmin in human at titreated dose from day 1 to 4 followed by 200 mg, po QD administered up to day 11 measured on day 11 at 12 hrs; assay type: ADME, organism-based; settings: in vivo, read-out: Cmin; how it was run: as §5
# [25] = Cmin in human at 175 mg, po QID administered on day 1 followed by 2-days wash out period after which dosing continued up to day 11 measured on day 11 at 6 hrs; assay type: ADME, organism-based; settings: in vivo, read-out: Cmin; how it was run: as §5
# [26] = Tmax in human at 50 mg, po BID administered on day 1 followed by 2-day wash out period after which dosing continued up to day 11 measured on day 1; assay type: ADME, organism-based; settings: in vivo; how it was run: as §3
# [27] = Tmax in human at 50 mg, po BID administered on day 1 followed by 2-day wash out period after which dosing continued up to day 11 measured on day 4; assay type: ADME, organism-based; settings: in vivo; how it was run: as §3
# [28] = Tmax in human at 100 mg, po BID administered on day 1 followed by 2-day wash out period after which dosing continued up to day 11 measured on day 11; assay type: ADME, organism-based; settings: in vivo; how it was run: as §3
# Chain of Cytochrome P450 2D6 (P10635 whole entry): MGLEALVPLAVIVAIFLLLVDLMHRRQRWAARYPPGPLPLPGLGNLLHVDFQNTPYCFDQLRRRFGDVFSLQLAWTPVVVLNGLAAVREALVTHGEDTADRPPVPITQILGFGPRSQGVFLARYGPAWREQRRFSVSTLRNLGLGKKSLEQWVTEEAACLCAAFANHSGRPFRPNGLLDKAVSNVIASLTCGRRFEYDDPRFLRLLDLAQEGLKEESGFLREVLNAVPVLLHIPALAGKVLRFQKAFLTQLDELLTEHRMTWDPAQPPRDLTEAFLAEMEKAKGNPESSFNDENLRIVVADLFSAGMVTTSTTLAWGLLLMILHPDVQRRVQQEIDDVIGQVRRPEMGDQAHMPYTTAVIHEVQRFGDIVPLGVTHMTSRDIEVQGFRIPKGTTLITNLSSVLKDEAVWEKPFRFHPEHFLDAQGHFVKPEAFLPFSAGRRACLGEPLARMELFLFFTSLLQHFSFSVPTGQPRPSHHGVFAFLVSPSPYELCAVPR
smiles,measurement,setting,value
O=C(O)c1n[nH]c2c1C[C@H]1C[C@@H]21,Activity,Cytochrome P450 2D6,Not Active
same,Activity,Rattus norvegicus,inactive
same,clearance,[1],10 mL/min/kg
same,half-life,[2],8.7 h
same,AUC/dose,Mus musculus,4.1 µM·kg·h/mg
same,bioavailability,[3],40%
same,bioavailability,[4],100%
same,half-life,[5],1.1 h
same,Cmax/dose,Rhesus monkey,5.1 µM·kg/mg
same,Activity,Homo sapiens [6],inactive
same,Activity,Homo sapiens [7],Active
same,AUC at 12 h,[8],0.0788 µM·h
same,AUC at 8 h,[9],0.102 µM·h
same,Tmax,[10],1 h
same,Tmax,[11],1 h
same,half-life,[12],4.6 h
same,dose excreted,[13],70%
same,Activity,Homo sapiens [14],Toxic
same,Activity,Homo sapiens [15],Non-toxic
same,Cmax,[16],12.3 nM
same,Cmax,[17],16.2 nM
same,Cmax,[18],31.5 nM
same,Cmax,[19],41.2 nM
same,concentration at 12 h,[20],0.023 nM
same,concentration at 12 h,[21],0.104 nM
same,concentration at 8 h,[22],0.869 nM
same,concentration at 12 h,[23],0.244 nM
same,concentration at 12 h,[24],0.273 nM
same,concentration at 6 h,[25],2.86 nM
same,Tmax,[26],1 h
same,Tmax,[27],1.25 h
same,Tmax,[28],0.5 h
